Entries after “also recorded” stand apart in the source; their conditions may differ.
Experiments:
splenocytes [1] = format: cell-based, mouse; conditions: for IL-17A or IFNγ responses by ELISpot: 24 hours, 37°C
I-A^b = target: T1, I-A^b (Mus musculus, UniProt P14434+P14483); test: MHC binding assay, inhibition of radiolabeled peptide binding, I-A^b
T1 sequence (P14434 24-256): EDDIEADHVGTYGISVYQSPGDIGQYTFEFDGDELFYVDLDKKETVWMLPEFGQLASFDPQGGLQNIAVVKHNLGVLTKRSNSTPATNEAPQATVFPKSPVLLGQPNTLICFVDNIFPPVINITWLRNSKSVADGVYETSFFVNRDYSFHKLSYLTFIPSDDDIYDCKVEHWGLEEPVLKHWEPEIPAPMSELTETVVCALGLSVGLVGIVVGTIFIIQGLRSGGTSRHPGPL
T1 sequence (P14483 28-265): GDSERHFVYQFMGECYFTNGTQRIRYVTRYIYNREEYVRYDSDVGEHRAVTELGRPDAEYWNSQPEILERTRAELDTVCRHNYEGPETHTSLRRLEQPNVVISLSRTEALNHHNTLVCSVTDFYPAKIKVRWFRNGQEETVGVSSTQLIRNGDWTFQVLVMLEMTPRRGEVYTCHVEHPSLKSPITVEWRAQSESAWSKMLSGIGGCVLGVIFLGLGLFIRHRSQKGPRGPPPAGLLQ
Summary of the method: (§1)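 Class II MHC affinity-purified from mouse B cell lymphoma LB27.4. Complexes captured on Y3JP antibody-coated plates; bound cpm counted by microscintillation. Six peptide concentrations over a 100,000-fold range, ≥3 independent experiments. IC50 is the concentration giving 50% probe inhibition; unlabeled probe is the positive control.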

I-A^d = target: T2, I-A^d (Mus musculus, UniProt P01921+P04228); test: MHC binding assay, inhibition of radiolabeled peptide binding, I-A^d
T2 sequence (P04228 24-256): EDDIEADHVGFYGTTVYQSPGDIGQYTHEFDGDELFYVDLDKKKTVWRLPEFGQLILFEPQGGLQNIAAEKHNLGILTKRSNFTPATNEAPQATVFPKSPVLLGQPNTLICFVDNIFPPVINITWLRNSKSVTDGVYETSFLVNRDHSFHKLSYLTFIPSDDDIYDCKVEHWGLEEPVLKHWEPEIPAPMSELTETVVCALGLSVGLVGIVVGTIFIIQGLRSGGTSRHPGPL
T2 sequence (P01921 28-265): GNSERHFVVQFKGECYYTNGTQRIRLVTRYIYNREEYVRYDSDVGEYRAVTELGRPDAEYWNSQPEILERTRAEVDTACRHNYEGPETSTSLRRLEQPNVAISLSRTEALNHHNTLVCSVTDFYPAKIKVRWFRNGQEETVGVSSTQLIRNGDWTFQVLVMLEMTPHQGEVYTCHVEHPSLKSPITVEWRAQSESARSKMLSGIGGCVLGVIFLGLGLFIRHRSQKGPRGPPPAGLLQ
Summary of the method: as §1

I-E^d = target: T3, I-E^d (Mus musculus, UniProt P01904+P01915); test: MHC binding assay, inhibition of radiolabeled peptide binding, I-E^d
T3 sequence (P01904 26-255): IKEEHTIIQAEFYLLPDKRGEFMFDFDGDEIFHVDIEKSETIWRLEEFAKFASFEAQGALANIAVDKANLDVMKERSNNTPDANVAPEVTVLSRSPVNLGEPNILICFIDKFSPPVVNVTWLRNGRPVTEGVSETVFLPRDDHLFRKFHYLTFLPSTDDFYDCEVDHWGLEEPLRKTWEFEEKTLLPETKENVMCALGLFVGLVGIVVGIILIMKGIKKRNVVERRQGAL
T3 sequence (P01915 27-264 limits assumed): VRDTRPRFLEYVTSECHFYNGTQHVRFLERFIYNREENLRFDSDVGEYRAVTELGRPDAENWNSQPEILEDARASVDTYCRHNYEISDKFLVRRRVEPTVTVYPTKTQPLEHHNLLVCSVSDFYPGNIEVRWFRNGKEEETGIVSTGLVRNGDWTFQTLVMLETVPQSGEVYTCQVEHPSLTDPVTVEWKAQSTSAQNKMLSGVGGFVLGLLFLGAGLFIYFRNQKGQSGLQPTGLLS

splenocytes [2] = conditions: mouse, in vivo
S. aureus = tested on: S. aureus; design: species or system S. aureus strain 923, a USA300 isolate; mice; conditions: mouse, in vivo
[3] = tested on: tetramer^+ CD44^hi CD4^+ T cells; conditions: mouse, in vivo
TFH cells = conditions: mouse, in vivo

Compound | IFNγ response by ELISpot (splenocytes [1]) | IL-17A and IFNγ responses, mice expressing H-2^d compared with H-2^b (splenocytes [1]) | IL-17A response by ELISpot (splenocytes [1]) | IL-17A or IFNγ responses by ELISpot (splenocytes [1]) | IC50 (I-A^b) [µM] | other results
LukS-PV: leukocidin S-PV, purified from E. coli, GST removed; sae-regulated antigen | weaker IFNγ; also recorded: moderate IFNg responses | significantly stronger IL-17A and IFNγ responses | strongest IL-17A responses; also recorded: strong IL-17A responses | minimal IL-17A or IFNγ responses; also recorded: no detectable responses |  | 
CC(C)[C@H](NC(=O)CNC(=O)[C@H](Cc1c[nH]c2ccccc12)NC(=O)[C@@H](N)CCCCN)C(=O)N[C@@H](CCCCN)C(=O)N[C@@H](C)C(=O)N[C@@H](CC(N)=O)C(=O)N[C@@H](CCC(=O)O)C(=O)N[C@@H](Cc1ccccc1)C(=O)N[C@H](C(=O)N[C@H](C(=O)N1CCC[C@H]1C(=O)N[C@@H](CC(=O)O)C(=O)NCC(=O)N[C@@H](CCCCN)C(=O)N[C@@H](CCCCN)C(=O)O)[C@@H](C)O)C(C)C [LukE185–200] |  |  |  |  | 4.05 | 
CC[C@H](C)[C@H](N)C(=O)NCC(=O)NCC(=O)N[C@@H](CC(N)=O)C(=O)NCC(=O)N[C@@H](CO)C(=O)N[C@@H](Cc1ccccc1)C(=O)N[C@@H](CC(N)=O)C(=O)N[C@@H](Cc1ccc(O)cc1)C(=O)N[C@@H](CO)C(=O)N[C@@H](CCCCN)C(=O)N[C@H](C(=O)N[C@H](C(=O)N[C@@H](CO)C(=O)N[C@@H](Cc1ccc(O)cc1)C(=O)N[C@H](C(=O)O)[C@@H](C)O)[C@@H](C)CC)[C@@H](C)O [LukE153–168] |  |  |  |  | 0.586 | 
CC[C@H](C)[C@H](NC(=O)[C@H](CCC(=O)O)NC(=O)[C@H](Cc1c[nH]cn1)NC(=O)[C@@H](NC(=O)[C@H](CCCCN)NC(=O)[C@H](Cc1c[nH]c2ccccc12)NC(=O)[C@H](CC(N)=O)NC(=O)[C@@H](NC(=O)[C@H](CCC(=O)O)NC(=O)[C@@H](N)Cc1ccc(O)cc1)C(C)C)[C@@H](C)O)C(=O)N[C@@H](CCCCN)C(=O)N[C@H](C(=O)N[C@@H](CCCCN)C(=O)NCC(=O)N[C@@H](Cc1c[nH]cn1)C(=O)N[C@@H](CC(N)=O)C(=O)O)C(C)C [LkT/C] |  |  |  |  | 17.3 | IC50 (I-A^d): 3.21 µM; IC50 (I-E^d): 0.0022 µM
LukE: leukotoxin E, His-tagged, purified from E. coli; antigen and vaccine | weaker IFNγ; also recorded: moderate IFNg responses | significantly stronger IL-17A and IFNγ responses | strongest IL-17A responses; also recorded: strong IL-17A responses | minimal IL-17A or IFNγ responses; also recorded: no detectable responses |  | IL-17A and IFNγ responses, vaccination compared with SSTI (splenocytes [2]): stronger IL-17A and IFNγ responses; LukE-specific IL-17A response after vaccination (splenocytes [2]): no differences in LukE-specific IL-17A responses; reduction of lesion size compared with control mice (S. aureus): approximately 40%; protection against dermonecrosis (lesion size) after vaccination (S. aureus; sc): moderately strong protection against dermonecrosis; also recorded: weaker protection; LukE-specific tetramer^+ CD44^hi CD4^+ T cells after vaccination [3]: high frequencies; also recorded: strong LukE-specific T cell responses; LukE-specific TFH cells after vaccination (TFH cells): expanded a population of LukE-specific TFH cells; also recorded: expansion of LukE-specific TFH cells

Source: PMC7112766 (Science Advances, 2020)
